The values below come from ChEMBL document CHEMBL2203171, “The use of small molecule probes to study spatially separated stimulus-induced signaling pathways” (Bioorg Med Chem Lett, 2012).

The structures appear in SMILES notation. Active and inactive are the calls of the source. The calls are words filed in the database; no cut-off is given here.

Toll-like receptor 2 (Mus musculus), sequence (Q9QUN7 whole entry): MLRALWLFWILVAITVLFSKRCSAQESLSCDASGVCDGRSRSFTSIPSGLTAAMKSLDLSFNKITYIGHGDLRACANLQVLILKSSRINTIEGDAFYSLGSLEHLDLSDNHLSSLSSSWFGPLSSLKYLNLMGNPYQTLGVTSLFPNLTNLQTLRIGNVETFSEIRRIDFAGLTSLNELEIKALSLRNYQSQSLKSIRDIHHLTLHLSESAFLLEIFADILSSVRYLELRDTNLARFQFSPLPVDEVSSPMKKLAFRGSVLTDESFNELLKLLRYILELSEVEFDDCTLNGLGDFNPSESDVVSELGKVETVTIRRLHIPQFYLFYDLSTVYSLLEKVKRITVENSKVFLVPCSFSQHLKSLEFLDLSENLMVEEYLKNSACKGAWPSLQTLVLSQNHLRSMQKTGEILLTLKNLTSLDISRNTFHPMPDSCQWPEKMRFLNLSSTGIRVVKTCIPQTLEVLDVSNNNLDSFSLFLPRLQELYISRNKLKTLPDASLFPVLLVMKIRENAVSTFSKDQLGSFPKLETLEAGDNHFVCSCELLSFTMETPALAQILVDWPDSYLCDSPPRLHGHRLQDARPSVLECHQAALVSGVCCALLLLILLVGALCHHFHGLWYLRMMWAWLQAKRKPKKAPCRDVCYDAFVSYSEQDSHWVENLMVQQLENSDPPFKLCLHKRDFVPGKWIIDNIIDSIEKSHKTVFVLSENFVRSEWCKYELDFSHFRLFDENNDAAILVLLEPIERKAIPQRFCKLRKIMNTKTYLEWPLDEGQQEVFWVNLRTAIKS

For one experiment, the target named is T1, Toll-like receptor 9 (Mus musculus) (UniProt Q9EQU3).
T1 sequence (whole entry): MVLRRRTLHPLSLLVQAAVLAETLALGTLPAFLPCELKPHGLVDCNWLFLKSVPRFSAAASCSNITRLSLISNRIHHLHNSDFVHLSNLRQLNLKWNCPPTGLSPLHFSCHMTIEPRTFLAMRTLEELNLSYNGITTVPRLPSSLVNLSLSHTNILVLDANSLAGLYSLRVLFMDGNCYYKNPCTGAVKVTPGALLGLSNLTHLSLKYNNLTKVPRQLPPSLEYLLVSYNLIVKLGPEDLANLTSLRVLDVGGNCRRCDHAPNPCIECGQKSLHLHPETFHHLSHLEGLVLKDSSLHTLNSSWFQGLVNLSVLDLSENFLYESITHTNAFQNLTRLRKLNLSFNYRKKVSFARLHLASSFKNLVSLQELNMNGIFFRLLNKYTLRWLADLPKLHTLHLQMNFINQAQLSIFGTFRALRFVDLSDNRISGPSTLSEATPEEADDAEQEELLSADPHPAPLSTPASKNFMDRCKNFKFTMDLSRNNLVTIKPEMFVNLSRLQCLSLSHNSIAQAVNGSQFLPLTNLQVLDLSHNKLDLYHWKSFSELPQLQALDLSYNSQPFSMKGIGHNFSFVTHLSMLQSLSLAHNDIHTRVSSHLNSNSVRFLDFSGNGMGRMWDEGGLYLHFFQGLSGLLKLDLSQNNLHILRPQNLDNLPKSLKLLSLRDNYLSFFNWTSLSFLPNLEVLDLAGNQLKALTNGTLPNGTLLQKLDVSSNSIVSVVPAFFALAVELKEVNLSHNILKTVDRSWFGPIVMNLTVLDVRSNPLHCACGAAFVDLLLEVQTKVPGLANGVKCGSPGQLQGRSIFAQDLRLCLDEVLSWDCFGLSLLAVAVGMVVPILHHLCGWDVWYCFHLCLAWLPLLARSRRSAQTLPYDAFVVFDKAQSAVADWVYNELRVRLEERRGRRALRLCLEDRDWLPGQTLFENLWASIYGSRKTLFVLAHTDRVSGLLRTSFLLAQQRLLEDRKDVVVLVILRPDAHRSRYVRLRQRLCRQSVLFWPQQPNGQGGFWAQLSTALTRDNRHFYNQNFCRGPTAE
Kind of experiment: Inhibition of MyD88 recruitment to TLR9 in C57BL/6 mouse BMDM cells assessed as inhibition of CpG-induced IkappaBalpha phosphorylation up to 90 mins by Western blot analysis. Format: cell-based. In short, it runs like this: (§1)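 Bone marrow macrophages from C57BL/6 mice, grown in 70% growth medium (DMEM, 10% FBS) plus 30% L929-conditioned medium and given fresh medium 12-14 h before stimulation. Stimuli: IL-1 40 ng/ml, HKSA ~10^8 cfu/ml, pI:pC 50 μg/ml or CpG 10 μg/ml, ± compound at 10 μM (final) added from a 200x DMSO stock. IκBα and p38 profiled by immunoblot. Three independent experiments, quantitated and normalized.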
As to `O=C(CCCCCCCC(=O)ON1C(=O)CCC1=O)Oc1ccc2cc(C(C(=O)NCc3ccccc3)N(C(=O)Cc3ccc4c(c3)OCO4)C3CC3)ccc2c1` (stereo not given), the inhibition result is “Active”.

In the case of `O=C(CCCCCN1C(=O)CCC1=O)Oc1ccc2cc(C(C(=O)NCc3ccccc3)N(C(=O)Cc3ccc4c(c3)OCO4)C3CC3)ccc2c1` (stereo not given), the inhibition entry is “Active”.

In the case of `O=C(CCCCCN1C(=O)C=CC1=O)Oc1ccc2cc(C(C(=O)NCc3ccccc3)N(C(=O)Cc3ccc4c(c3)OCO4)C3CC3)ccc2c1` (stereo not given), the inhibition result is “Active”.

The target in a further experiment is Toll-like receptor 2 (Mus musculus) (UniProt Q9QUN7). Kind of experiment: Inhibition of MyD88 recruitment to TLR2 in C57BL/6 mouse BMDM cells assessed as inhibition of HKSA-induced IkappaBalpha degradation up to 90 mins by Western blot analysis. Format: cell-based. In outline:
as §1
Turning to `O=C(CCCCCCCC(=O)ON1C(=O)CCC1=O)Oc1ccc2cc(C(C(=O)NCc3ccccc3)N(C(=O)Cc3ccc4c(c3)OCO4)C3CC3)ccc2c1` (stereo not given), the inhibition entry was “Active”.

Take `O=C(CCCCCN1C(=O)CCC1=O)Oc1ccc2cc(C(C(=O)NCc3ccccc3)N(C(=O)Cc3ccc4c(c3)OCO4)C3CC3)ccc2c1` (stereo not given): the inhibition entry was “Active”.

Consider `O=C(CCCCCN1C(=O)C=CC1=O)Oc1ccc2cc(C(C(=O)NCc3ccccc3)N(C(=O)Cc3ccc4c(c3)OCO4)C3CC3)ccc2c1` (stereo not given), for which the inhibition result was “Active”.

Another experiment has the same target. Kind of experiment: Inhibition of MyD88 recruitment to TLR2 in C57BL/6 mouse BMDM cells assessed as inhibition of HKSA-induced IkappaBalpha phosphorylation up to 90 mins by Western blot analysis. Format: cell-based. In short, it runs like this: as §1
With `O=C(CCCCCCCC(=O)ON1C(=O)CCC1=O)Oc1ccc2cc(C(C(=O)NCc3ccccc3)N(C(=O)Cc3ccc4c(c3)OCO4)C3CC3)ccc2c1` (stereo not given), the inhibition result was “Active”.

`O=C(CCCCCN1C(=O)CCC1=O)Oc1ccc2cc(C(C(=O)NCc3ccccc3)N(C(=O)Cc3ccc4c(c3)OCO4)C3CC3)ccc2c1` (stereo not given): the inhibition result is “Active”.

Turning to `O=C(CCCCCN1C(=O)C=CC1=O)Oc1ccc2cc(C(C(=O)NCc3ccccc3)N(C(=O)Cc3ccc4c(c3)OCO4)C3CC3)ccc2c1` (stereo not given), the inhibition entry was “Active”.

The next experiment concerns the target T2, Inhibitor of nuclear factor kappa-B kinase subunit beta (Mus musculus) (UniProt O88351).
T2 sequence (whole entry): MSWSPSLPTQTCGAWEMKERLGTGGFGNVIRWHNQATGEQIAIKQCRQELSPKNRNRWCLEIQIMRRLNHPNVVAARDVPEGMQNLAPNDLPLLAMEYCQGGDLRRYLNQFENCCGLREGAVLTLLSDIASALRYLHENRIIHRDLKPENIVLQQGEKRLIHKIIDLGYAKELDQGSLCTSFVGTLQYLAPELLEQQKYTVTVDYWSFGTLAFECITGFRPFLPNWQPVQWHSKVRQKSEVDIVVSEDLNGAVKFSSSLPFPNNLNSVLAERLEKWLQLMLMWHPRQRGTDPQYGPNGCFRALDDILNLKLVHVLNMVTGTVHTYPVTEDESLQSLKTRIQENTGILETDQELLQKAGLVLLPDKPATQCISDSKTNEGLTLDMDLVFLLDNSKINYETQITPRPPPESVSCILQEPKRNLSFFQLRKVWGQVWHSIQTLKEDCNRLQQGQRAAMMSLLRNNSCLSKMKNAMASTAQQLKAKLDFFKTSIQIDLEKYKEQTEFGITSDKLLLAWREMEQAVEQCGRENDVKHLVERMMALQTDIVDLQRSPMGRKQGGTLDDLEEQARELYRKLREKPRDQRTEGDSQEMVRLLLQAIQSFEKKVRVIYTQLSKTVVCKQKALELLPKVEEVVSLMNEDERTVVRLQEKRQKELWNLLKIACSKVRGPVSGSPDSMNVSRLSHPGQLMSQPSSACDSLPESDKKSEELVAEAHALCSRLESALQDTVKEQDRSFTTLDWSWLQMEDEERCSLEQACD
The experiment can be described thus: Inhibition of IKKbeta in C57BL/6 mouse BMDM cells assessed as inhibition of TNFalpha-induced RelA phosphorylation at 25 uM after 5 mins by Western blot analysis. In kind it is cell-based. In short, it runs like this: (§2)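 C57BL/6 marrow-derived macrophages were cultured in 70% growth medium/30% L929-conditioned medium and refreshed 12-14 h before stimulation. Stimuli were TNF 40 ng/ml or LPS 100 ng/ml, ± compound at 25 μM from a 200x DMSO stock. Western blots tracked IKK, p38, IκBα and phospho-RelA. Results from three independent experiments were quantitated and normalized.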
Regarding `O=C(CCCCCCCC(=O)ON1C(=O)CCC1=O)Oc1ccc2cc(C(C(=O)NCc3ccccc3)N(C(=O)Cc3ccc4c(c3)OCO4)C3CC3)ccc2c1` (stereo not given), the inhibition result is “inactive”.

As to `O=C(CCCCCN1C(=O)CCC1=O)Oc1ccc2cc(C(C(=O)NCc3ccccc3)N(C(=O)Cc3ccc4c(c3)OCO4)C3CC3)ccc2c1` (stereo not given), the inhibition result was “inactive”.

On to `O=C(CCCCCN1C(=O)C=CC1=O)Oc1ccc2cc(C(C(=O)NCc3ccccc3)N(C(=O)Cc3ccc4c(c3)OCO4)C3CC3)ccc2c1` (stereo not given), for which the inhibition result was “inactive”.

A further experiment has as its target T2, Inhibitor of nuclear factor kappa-B kinase subunit beta (Mus musculus). Kind of experiment: Inhibition of IKKbeta in C57BL/6 mouse BMDM cells assessed as inhibition of TNFalpha-induced IkappaBalpha phosphorylation at 25 uM after 5 mins by Western blot analysis. In kind it is cell-based. In short, it runs like this: as §2
As for `O=C(CCCCCCCC(=O)ON1C(=O)CCC1=O)Oc1ccc2cc(C(C(=O)NCc3ccccc3)N(C(=O)Cc3ccc4c(c3)OCO4)C3CC3)ccc2c1` (stereo not given), the inhibition result is “inactive”.

For the compound `O=C(CCCCCN1C(=O)CCC1=O)Oc1ccc2cc(C(C(=O)NCc3ccccc3)N(C(=O)Cc3ccc4c(c3)OCO4)C3CC3)ccc2c1` (stereo not given), the inhibition entry was “inactive”.

Regarding `O=C(CCCCCN1C(=O)C=CC1=O)Oc1ccc2cc(C(C(=O)NCc3ccccc3)N(C(=O)Cc3ccc4c(c3)OCO4)C3CC3)ccc2c1` (stereo not given), the inhibition result was “inactive”.
